{"source": "BindingDB's records for doi:10.1021/jm960652r", "about": "(Genentech, 1997)", "key": {"[1]": {"biological_target": "T1, Integrin alpha-IIb/beta-3 (Homo sapiens, UniProt P08514+P05106)", "T1 sequence (P05106 27-788 limits assumed)": "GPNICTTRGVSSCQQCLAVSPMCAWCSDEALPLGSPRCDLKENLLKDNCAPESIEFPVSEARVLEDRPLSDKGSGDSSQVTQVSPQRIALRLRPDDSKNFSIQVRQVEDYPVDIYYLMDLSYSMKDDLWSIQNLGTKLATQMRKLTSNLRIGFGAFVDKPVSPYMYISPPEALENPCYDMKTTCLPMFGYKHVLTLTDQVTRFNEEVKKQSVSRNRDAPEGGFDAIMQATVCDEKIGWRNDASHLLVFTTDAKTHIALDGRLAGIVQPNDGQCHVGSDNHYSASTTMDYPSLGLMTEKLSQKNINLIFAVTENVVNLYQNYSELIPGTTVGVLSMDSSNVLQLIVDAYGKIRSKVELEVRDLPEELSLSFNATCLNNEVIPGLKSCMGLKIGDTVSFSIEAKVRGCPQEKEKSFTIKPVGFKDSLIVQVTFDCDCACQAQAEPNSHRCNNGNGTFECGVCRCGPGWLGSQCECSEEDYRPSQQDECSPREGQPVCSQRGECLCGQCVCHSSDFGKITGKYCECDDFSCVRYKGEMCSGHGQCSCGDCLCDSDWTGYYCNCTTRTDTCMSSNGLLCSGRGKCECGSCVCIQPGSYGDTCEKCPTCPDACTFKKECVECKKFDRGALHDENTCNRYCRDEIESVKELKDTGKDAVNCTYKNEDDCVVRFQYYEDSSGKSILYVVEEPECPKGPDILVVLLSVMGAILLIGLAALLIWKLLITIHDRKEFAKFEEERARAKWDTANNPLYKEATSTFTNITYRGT", "T1 sequence (P08514 32-887 limits assumed)": "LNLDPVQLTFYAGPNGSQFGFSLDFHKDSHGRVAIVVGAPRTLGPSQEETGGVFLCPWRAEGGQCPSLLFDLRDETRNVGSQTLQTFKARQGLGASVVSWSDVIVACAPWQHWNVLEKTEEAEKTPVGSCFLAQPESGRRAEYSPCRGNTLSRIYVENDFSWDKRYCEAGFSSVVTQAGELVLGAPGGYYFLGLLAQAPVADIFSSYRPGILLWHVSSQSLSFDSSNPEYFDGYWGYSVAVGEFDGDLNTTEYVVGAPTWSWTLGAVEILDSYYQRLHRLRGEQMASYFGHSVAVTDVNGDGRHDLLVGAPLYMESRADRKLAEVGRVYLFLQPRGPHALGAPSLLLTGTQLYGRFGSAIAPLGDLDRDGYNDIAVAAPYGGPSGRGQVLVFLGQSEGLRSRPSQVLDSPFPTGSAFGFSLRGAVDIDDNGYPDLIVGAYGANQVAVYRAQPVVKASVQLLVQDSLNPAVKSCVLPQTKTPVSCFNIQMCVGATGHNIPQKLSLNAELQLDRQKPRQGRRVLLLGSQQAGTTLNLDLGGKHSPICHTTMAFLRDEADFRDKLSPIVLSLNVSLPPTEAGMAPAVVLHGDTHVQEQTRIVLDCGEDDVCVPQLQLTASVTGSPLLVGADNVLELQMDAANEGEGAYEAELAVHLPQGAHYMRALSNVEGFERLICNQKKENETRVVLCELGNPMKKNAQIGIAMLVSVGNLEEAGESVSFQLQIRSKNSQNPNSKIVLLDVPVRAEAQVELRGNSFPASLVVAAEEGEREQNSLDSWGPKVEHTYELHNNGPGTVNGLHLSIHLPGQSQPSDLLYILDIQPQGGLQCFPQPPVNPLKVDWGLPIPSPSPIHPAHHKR", "T1 sequence (P08514 891-1039 limits assumed)": "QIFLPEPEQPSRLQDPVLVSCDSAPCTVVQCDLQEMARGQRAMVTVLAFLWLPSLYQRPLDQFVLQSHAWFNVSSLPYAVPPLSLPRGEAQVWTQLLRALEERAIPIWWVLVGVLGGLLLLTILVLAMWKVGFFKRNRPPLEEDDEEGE", "assay": "Inhibition of thrombin-induced platelet aggregation assay at 20 uM"}, "[2]": {"biological_target": "T1, Integrin alpha-IIb/beta-3", "assay": "Inhibition of 17.5 uM ADP-induced platelet aggregation of human platelet-rich plasma", "in_short": "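Aggregation of human platelets in platelet-rich plasma. Values are the average of at least 3 determinations.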"}}, "data": [{"smiles": "CN1C(=O)CN(CCC(=O)O)C(=O)c2cc(C#Cc3ccc(C(=N)N)cc3)ccc21", "note": "[3-[7-(4-Carbamimidoyl-phenylethynyl)-1-methyl-2,5-dioxo-1,2,3,5-tetrahydro-benzo[e][1,4]diazepin-4-yl]-propionic acid(G6249)]", "values": [{"measurement": "IC50", "setting": "[1]", "result": 0.213, "unit": "µM"}]}, {"smiles": "C[C@H](CC(=O)O)N1CC(=O)N(C(C)(C)C)c2c(Cl)cc(C#Cc3ccc(C(=N)N)cc3)cc2C1=O", "note": "[(R)-3-[1-tert-Butyl-7-(4-carbamimidoyl-phenylethynyl)-9-chloro-2,5-dioxo-1,2,3,5-tetrahydro-benzo[e][1,4]diazepin-4-yl]-butyric acid]", "values": [{"measurement": "IC50", "setting": "[2]", "result": 1.3, "unit": "µM"}]}, {"smiles": "C[C@H](CC(=O)O)N1CC(=O)N(C)c2ccc(C#Cc3ccc(C(=N)N)cc3)cc2C1=O", "note": "[(R)-3-[7-(4-Carbamimidoyl-phenylethynyl)-1-methyl-2,5-dioxo-1,2,3,5-tetrahydro-benzo[e][1,4]diazepin-4-yl]-butyric acid]", "values": [{"measurement": "IC50", "setting": "[2]", "result": 0.82, "unit": "µM"}]}, {"smiles": "C[C@@H](CC(=O)O)N1CC(=O)N(C(C)(C)C)c2ccc(C#Cc3ccc(C(=N)N)cc3)cc2C1=O", "note": "[(S)-3-[1-tert-Butyl-7-(4-carbamimidoyl-phenylethynyl)-2,5-dioxo-1,2,3,5-tetrahydro-benzo[e][1,4]diazepin-4-yl]-butyric acid]", "values": [{"measurement": "IC50", "setting": "[2]", "result": 0.092, "unit": "µM"}]}, {"smiles": "C[C@@H](CC(=O)O)N1CC(=O)N(C(C)(C)C)c2c(Cl)cc(C#Cc3ccc(C(=N)N)cc3)cc2C1=O", "note": "[(S)-3-[1-tert-Butyl-7-(4-carbamimidoyl-phenylethynyl)-9-chloro-2,5-dioxo-1,2,3,5-tetrahydro-benzo[e][1,4]diazepin-4-yl]-butyric acid]", "values": [{"measurement": "IC50", "setting": "[2]", "result": 0.034, "unit": "µM"}, {"measurement": "IC50", "setting": "[1]", "result": 0.06, "unit": "µM"}]}, {"smiles": "C[C@@H](CC(=O)O)N1CC(=O)N(C)c2ccc(C#Cc3ccc(C(=N)N)cc3)cc2C1=O", "note": "[(S)-3-[7-(4-Carbamimidoyl-phenylethynyl)-1-methyl-2,5-dioxo-1,2,3,5-tetrahydro-benzo[e][1,4]diazepin-4-yl]-butyric acid]", "values": [{"measurement": "IC50", "setting": "[2]", "result": 0.078, "unit": "µM"}, {"measurement": "IC50", "setting": "[1]", "result": 0.138, "unit": "µM"}]}, {"smiles": "C[C@@H](CC(=O)O)N1CC(=O)N(C)c2c(Cl)cc(C#Cc3ccc(C(=N)N)cc3)cc2C1=O", "note": "[(S)-3-[7-(4-Carbamimidoyl-phenylethynyl)-9-chloro-1-methyl-2,5-dioxo-1,2,3,5-tetrahydro-benzo[e][1,4]diazepin-4-yl]-butyric acid]", "values": [{"measurement": "IC50", "setting": "[2]", "result": 0.159, "unit": "µM"}, {"measurement": "IC50", "setting": "[1]", "result": 0.313, "unit": "µM"}]}]}
